From ChEMBL document CHEMBL2146464, “Structure-activity relationship study of nitrosopyrimidines acting as antifungal agents” (Bioorg Med Chem, 2012)
Converted amounts (≈) assume the structure as drawn. The source made the active and inactive calls. The rule behind the calls is not given here.

How the values were obtained:
Cryptococcus neoformans [1] = assay: Antifungal activity against Cryptococcus neoformans ATCC 32264 assessed as growth inhibition at 15.6 ug/mL after 48 hrs by microplate reader analysis; format: functional; details: ATCC 32264, 48 h, read-out: GI
Procedure, shortened: (§1)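 Microplate growth-inhibition assay in RPMI-1640, compound at final 250–0.98 µg/mL (DMSO ≤1%). Inoculum 1–5 × 10³ CFU/mL. Sterility and DMSO growth controls included. Percent inhibition is computed from blank-corrected OD relative to the growth control, tested in duplicate.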

Candida tropicalis [2] = assay: Antifungal activity against Candida tropicalis assessed as growth inhibition at 250 ug/mL by microplate reader analysis; format: functional; details: read-out: GI
Cryptococcus neoformans [3] = assay: Antifungal activity against Cryptococcus neoformans ATCC 32264 assessed as growth inhibition at 31.25 ug/mL after 48 hrs by microplate reader analysis; format: functional; details: ATCC 32264, 48 h, read-out: GI; procedure, shortened: as §1
Cryptococcus neoformans [4] = assay: Antifungal activity against Cryptococcus neoformans ATCC 32264 assessed as growth inhibition at 62.5 ug/mL after 48 hrs by microplate reader analysis; format: functional; details: ATCC 32264, 48 h, read-out: GI; procedure, shortened: as §1
[5] = tested on: Trichophyton mentagrophytes; assay: Fungicidal activity against Trichophyton mentagrophytes ATCC 9972 after 48 hrs by agar plate dilution method; format: functional; details: ATCC 9972, 48 h
Procedure, shortened: (§2)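 MFC: after the microdilution MIC, material from each clear well was plated onto RPMI-1640 agar buffered with MOPS. Plates incubated at 30 °C and read after 48 h. MFC is the lowest concentration giving total inhibition of visible growth.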

[6] = Acute toxicity in bony fish assessed as mortality at 5 ug/mL after 96 hrs; details: actinopterygii, 96 h
Procedure, shortened: (§3)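 Guppy (Poecilia reticulata) acute static exposure: 10 fish per concentration in 2 L wide-mouthed jars holding the test solution. Compounds were added from […] to give the final concentrations. Dead fish were counted and removed every 24 h, with general condition noted; percentage mortality was scored at 96 h. Two experiments, each in triplicate.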

Candida albicans [7] = assay: Antifungal activity against Candida albicans ATCC 10231 assessed as growth inhibition at 3.9 ug/mL after 24 hrs by microplate reader analysis; format: functional; details: ATCC 10231, 24 h, read-out: GI
Procedure, shortened: (§4)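 96-well RPMI-1640 wells with compound at final 250–0.98 µg/mL (DMSO ≤1%). Inoculum 100 µL, 1–5 × 10³ CFU/mL, 200 µL final. Each well includes growth (DMSO, no compound) and sterility controls. % inhibition = 100 − (CTW−SCW)/(GCW−SCW) × 100, run in duplicate.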

Candida tropicalis [8] = assay: Antifungal activity against Candida tropicalis assessed as growth inhibition at 62.5 ug/mL by microplate reader analysis; format: functional; details: read-out: GI
[9] = Acute toxicity in bony fish assessed as mortality at 0.4 ug/mL after 96 hrs; details: actinopterygii; read-out: Activity; procedure, shortened: as §3
Nannizzia gypsea [10] = assay: Fungicidal activity against Microsporum gypseum CCC 115 after 48 hrs by agar plate dilution method; format: functional; details: CCC 115, 48 h; procedure, shortened: as §2
Candida albicans [11] = assay: Antifungal activity against Candida albicans ATCC 10231 assessed as growth inhibition at 62.5 ug/mL after 24 hrs by microplate reader analysis; format: functional; details: ATCC 10231, 24 h, read-out: GI; procedure, shortened: as §4
Candida albicans [12] = assay: Antifungal activity against Candida albicans ATCC 10231 after 24 hrs by microplate reader analysis; format: functional; details: ATCC 10231, 24 h; procedure, shortened: as §4
Nannizzia gypsea [13] = assay: Antifungal activity against Microsporum gypseum CCC 115 by NCCLS broth microdilution method; format: functional; details: read-out: MIC100
Procedure, shortened: (§5)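 MIC by broth microdilution per NCCLS M27-A3/M38-A2 in RPMI-1640 buffered to pH 7.0 with MOPS. Twofold dilutions from 250–0.98 µg/mL, final DMSO ≤1%. Inoculum 1–5 × 10³ CFU/mL. Incubated in a moist dark chamber, 30 °C for Aspergillus and 28–30 °C for dermatophytes. Read visually when control growth allowed. Endpoint is the lowest concentration giving total inhibition of visible growth (MIC100).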

Cryptococcus neoformans [14] = assay: Antifungal activity against Cryptococcus neoformans ATCC 32264 assessed as growth inhibition at 250 ug/mL after 48 hrs by microplate reader analysis; format: functional; details: ATCC 32264, 48 h, read-out: GI; procedure, shortened: as §1
Candida tropicalis [15] = assay: Antifungal activity against Candida tropicalis assessed as growth inhibition at 15.6 ug/mL by microplate reader analysis; format: functional; details: read-out: GI
[16] = Acute toxicity in bony fish assessed as mortality at 0.8 ug/mL after 48 hrs; details: actinopterygii; read-out: Activity
Candida albicans [17] = assay: Antifungal activity against Candida albicans ATCC 10231 assessed as growth inhibition at 125 ug/mL after 24 hrs by microplate reader analysis; format: functional; details: ATCC 10231, 24 h, read-out: GI; procedure, shortened: as §4
[18] = Acute toxicity in bony fish assessed as mortality at 1.6 ug/mL after 24 hrs; details: actinopterygii; read-out: Activity
Candida tropicalis [19] = assay: Antifungal activity against Candida tropicalis assessed as growth inhibition at 125 ug/mL by microplate reader analysis; format: functional; details: read-out: GI
Aspergillus niger = assay: Antifungal activity against Aspergillus niger ATCC 9029 at 0.98 to 250 ug/mL by NCCLS broth microdilution method; format: functional, organism-based; procedure, shortened: as §5
Candida albicans [20] = assay: Antifungal activity against Candida albicans ATCC 10231 after 48 hrs by NCCLS broth microdilution method; format: functional; details: ATCC 10231, 48 h, read-out: MIC100
Procedure, shortened: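 Yeast MIC by NCCLS M27-A3 broth microdilution in RPMI-1640 buffered to pH 7.0 with MOPS. Twofold dilutions of 250–0.98 µg/mL, final DMSO ≤1%. Inoculum 1–5 × 10³ CFU/mL. Incubated at 30 °C in a moist dark chamber. Read visually at 48 h. MIC100 is the lowest concentration with no visible growth versus drug-free control.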

Candida albicans [21] = assay: Antifungal activity against Candida albicans ATCC 10231 assessed as growth inhibition at 31.25 ug/mL after 24 hrs by microplate reader analysis; format: functional; details: ATCC 10231, 24 h, read-out: GI; procedure, shortened: as §4

`COc1nc(N)c(N=O)c(OCc2ccccc2)n1` showed an inhibition of growth at 15.6 µg/mL (Cryptococcus neoformans [1]) of 80.2%, an inhibition of growth at 250 µg/mL (Candida tropicalis [2]) of 100% and an inhibition of growth at 31.25 µg/mL (Cryptococcus neoformans [3]) of 88.1%. The inhibition of growth at 62.5 µg/mL (Cryptococcus neoformans [4]) was 100%, the MFC [5] was 125 µg/mL (≈ 480 µM) and the Activity [6] was “Non-toxic”. The inhibition of growth at 3.9 µg/mL (Candida albicans [7]) was 47.2%, the inhibition of growth at 62.5 µg/mL (Candida tropicalis [8]) was 100% and the mortality at 96 h, 0.4 ug/mL [9] was 0%. The MFC (Nannizzia gypsea [10]) was 62.5 µg/mL (≈ 240 µM), the inhibition of growth at 62.5 µg/mL (Candida albicans [11]) was 100% and the MIC50 (Candida albicans [12]) was 7.8 µg/mL (≈ 30 µM). It also gave an MIC (Nannizzia gypsea [13]) of 62.5 µg/mL (≈ 240 µM), an inhibition of growth at 250 µg/mL (Cryptococcus neoformans [14]) of 100% and an inhibition of growth at 15.6 µg/mL (Candida tropicalis [15]) of 96.7%. The mortality at 48 h, 0.8 ug/mL [16] was 100%, the inhibition of growth at 125 µg/mL (Candida albicans [17]) was 100% and the mortality at 24 h, 1.6 ug/mL [18] was 100%. For the same compound, the inhibition of growth at 125 µg/mL (Candida tropicalis [19]) was 100%, the Activity (Aspergillus niger) was “inactive” and the MIC (Candida albicans [20]) was 31.2 µg/mL (≈ 120 µM). It also gave an inhibition of growth at 31.25 µg/mL (Candida albicans [21]) of 100%.
